Hits are enriched below; roughly 12% of the tested compounds scored in any of these assays.
Lmaj promast: reduces viability of Leishmania major promastigotes; resazurin fluorescence viability; inhibition, % at 10 µM; 9% of 200,000 active; AID 1063; in the data active = inhibition above about 50%;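 note: promastigotes grown with compound for 44 hours at 28 °C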
Cl transport mod: KCC2 (human) Cl- transport modulation; Q9H2X9; KCC2 cells, thallium flux FluoZin-2 fluorescence; B-score of Tl+ flux slope (higher = more flux/activation; lower = inhibition) at 10 µM; 2.2% of 190,000 active; AID 1456;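 active = thallium flux slope and its plate-corrected score both differing from the plate sample mean at a set confidence after two filtering rounds, in either direction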;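 note: slope of fluorescence scaled to starting intensity during 10 to 20 s after thallium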
Target sequence (Q9H2X9 whole entry, looked up): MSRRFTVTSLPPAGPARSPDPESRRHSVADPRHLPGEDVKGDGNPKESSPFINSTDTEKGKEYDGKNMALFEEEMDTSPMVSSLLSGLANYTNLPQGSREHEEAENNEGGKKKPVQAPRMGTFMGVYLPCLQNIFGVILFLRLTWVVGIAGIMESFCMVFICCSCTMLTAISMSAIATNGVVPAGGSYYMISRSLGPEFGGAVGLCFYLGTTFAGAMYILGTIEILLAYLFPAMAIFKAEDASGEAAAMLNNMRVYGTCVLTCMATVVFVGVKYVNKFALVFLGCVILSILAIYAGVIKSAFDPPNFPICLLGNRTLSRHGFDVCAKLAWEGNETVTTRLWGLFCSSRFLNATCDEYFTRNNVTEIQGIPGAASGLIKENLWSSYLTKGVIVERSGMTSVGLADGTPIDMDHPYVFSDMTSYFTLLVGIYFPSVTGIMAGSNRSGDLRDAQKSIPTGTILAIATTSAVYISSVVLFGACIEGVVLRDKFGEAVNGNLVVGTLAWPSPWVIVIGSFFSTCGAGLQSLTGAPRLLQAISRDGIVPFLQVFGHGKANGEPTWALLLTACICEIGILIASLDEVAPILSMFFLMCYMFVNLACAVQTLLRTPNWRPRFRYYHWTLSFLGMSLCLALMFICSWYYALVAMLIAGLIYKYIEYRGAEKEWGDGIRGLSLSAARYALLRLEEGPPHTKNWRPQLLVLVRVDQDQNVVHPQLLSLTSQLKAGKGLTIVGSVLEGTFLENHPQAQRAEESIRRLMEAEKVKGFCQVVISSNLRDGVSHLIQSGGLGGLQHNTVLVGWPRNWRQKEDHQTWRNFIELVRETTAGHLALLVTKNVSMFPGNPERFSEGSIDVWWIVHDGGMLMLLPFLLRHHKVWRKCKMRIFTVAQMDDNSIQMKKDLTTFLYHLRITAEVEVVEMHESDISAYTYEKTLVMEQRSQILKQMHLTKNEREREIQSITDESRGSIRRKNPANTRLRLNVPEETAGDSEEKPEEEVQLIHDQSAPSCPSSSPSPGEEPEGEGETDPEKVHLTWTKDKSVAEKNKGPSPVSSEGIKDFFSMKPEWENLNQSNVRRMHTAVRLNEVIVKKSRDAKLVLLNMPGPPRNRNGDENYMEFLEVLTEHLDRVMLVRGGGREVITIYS
ROMK primary: human ROMK K+ channel modulation, primary screen; Tet-inducible ROMK, thallium flux fluorescence; actives lie on both sides; B-score at 10 µM; 2% of 130,000 active; AID 1918;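 active = signal ratio slope over the read window, or its plate-corrected B-score, at least 3 SD from the plate mean, either direction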;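 note: B-score of the F/F0 ratio slope over 7 to 12 s after thallium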
Diaphorase inh: counter-screen for diaphorase-based assays: diaphorase inhibitors and chemical oxidizers. diaphorase resazurin-to-resorufin fluorescence, NADH, 16 min; bacterial (C. kluyveri) enzyme, not human. inhibition, % at 20 µM. 0.69% of 190,000 active;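 active = primary screen inhibition at 20 µM above a set limit, cut at about 50% in these data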;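 note: plate controls were DMSO with full reaction for no effect and wells lacking NADH for full effect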
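Assay system – diaphorase enzyme from Clostridium kluyveri · Amount – diaphorase 0.14 U/mL (working solution) · Times – reaction incubation of 16 min at room temperature · Controls – No-NADH positive control and DMSO neutral control · Signal – resorufin fluorescence 544/590 nm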
WT yeast gro inh: growth inhibition of WT yeast, mitochondrial fusion screen. mitochondrial fusion phenotypic screen, WT strain. inhibition, % at 10 µM. 2.1% of 190,000 active; in the data active = inhibition above about 58%; tested in S. cerevisiae
Diaph act CS: counter-screen for diaphorase-based assays: diaphorase activators and chemical reducers; Diaphorase/resazurin coupled assay, resorufin fluorescence, 16 min; stronger effect = higher value; 1 = vehicle wells, 0 = NADH-free wells; activation factor at 20 µM; 0.005% of 190,000 active;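 active = diaphorase activity raised at least twofold by the compound at 20 µM; inactive = activation factor below 2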
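Measured by – red resorufin fluorescence at 544/590 nm excitation/emission · Test system – Clostridium kluyveri diaphorase, purified enzyme · Incubation – reaction time 16 min, room temperature · Buffer or medium – 50 mM HEPES pH 7.4 with 4.542 mM MgCl2, 0.005% Tween 20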
* hit, by the source's call; . = not tested or not shown.

SMILES	Lmaj promast	Cl transport mod	ROMK primary	Diaphorase inh	WT yeast gro inh	Diaph act CS
CC(/C=N/N1CCN(Cc2ccccc2)CC1)=C\c1ccccc1	9	-0.83	.	9	52	0.9
COc1ccc(NC(=S)Nc2ccc3nsnc3c2)cc1	1	-0.95	-0.9	59*	37	0.4
Oc1ccc(-n2cccc2/C=N/n2cnnc2)cc1	-4	-1.9	-0.66	3	-12	1
Cc1[nH]n(-c2ncc(-c3ccccc3)s2)c(=O)c1C(c1ccc(Br)cc1)C(C#N)C#N (stereo not given)	81*	-2.5	.	7	-4	0.9
Oc1ccc(C2C=C(c3ccc(F)cc3)Nc3ncnn32)cc1 (stereo not given)	.	0.055	.	.	.	.
COc1ccc(O)c(/C=N/Nc2nc(Nc3ccccc3)nc(-n3nc(C)cc3C)n2)c1	101*	0.13	1.5	8	16	0.9
NC(=O)c1cc(-c2ccccc2)sc1NC(=O)CN1CCCCC1	26	-0.6	.	31	28	0.7
CCN1C(=O)/C(=C/c2nc3ccccc3c(=O)n2-c2ccc(C)cc2)c2ccccc21	99*	0.27	.	18	4	0.8
COc1ccc2c(C)cc(N3CCN(c4ccc(F)cc4)CC3)nc2c1	87*	0.1	-0.03	15	62	0.8
O=C(Oc1ccccc1)N(c1ccccc1)c1ccccc1	.	-0.81	.	.	.	.
O=C(c1cc([N+](=O)[O-])ccc1Cl)N1c2ccccc2Sc2ccccc21	35	-0.38	0.043	18	1	0.8
Cc1ccc(S(=O)(=O)N2CCCCC2)cc1NC(=O)C1CCCO1 (stereo not given)	6	1.2	-0.45	18	4	0.8
CNC(=S)N1N=C(c2ccc(Br)cc2)CC1c1ccc(N(C)C)cc1 (stereo not given)	51*	-0.75	0.41	10	16	0.9
CCOC(=O)c1cc(C)n(CCCN2CCOCC2)c1C	90*	.	-0.75	17	-1	0.8
Nc1ccc2oc(-c3ccc4nc[nH]c4c3)nc2c1	2	-0.23	.	8	6	0.9
CCOC(=O)c1csc(NC(=O)Nc2cccc(Cl)c2)n1	87*	1.2	.	-10	-6	1.1
Cc1ccc(CNC(=O)COC(=O)[C@@H]2CC(O)CN2S(=O)(=O)c2ccc3c(c2)OCCO3)cc1 (stereo not given in full)	-2	-0.71	-2.1	16	-5	0.8
COc1cc(/C=N/NC(=O)C(=O)/C=C2\NC3(CCCC3)Cc3ccccc32)ccc1O	12	-0.0072	.	39	35	0.6
CCN(C(=O)CSc1nnc(-c2c[nH]c3ccccc23)o1)C1CCS(=O)(=O)C1 (stereo not given)	1	-0.73	1.2	6	5	0.9
O=C(CC(c1ccccc1)c1cc(Br)ccc1O)N1CCCCC1 (stereo not given)	.	-0.0063	.	.	.	.
Cc1ccsc1CNC(=O)c1c(-c2ccccc2)noc1C	.	0.056	.	.	.	.
CCS(=O)(=O)Nc1ccc(C2=NN(C(=S)Nc3ccccc3)C(c3ccco3)C2)cc1 (stereo not given)	13	0.051	.	27	-26	0.7
COc1cccc(CNC(=O)CCS(=O)(=O)c2cccs2)c1	-2	0.85	.	0	2	1
CC(C)CCn1c(=O)c2ccccc2n2c(CCl)nnc12	93*	-0.42	-1.6	7	-7	0.9
COc1ccc(C2NC(=O)NC3=C2CCc2ccccc23)cc1 (stereo not given)	1	-0.59	-0.078	74*	-11	0.3
SMILES	Lmaj promast	Cl transport mod	ROMK primary	Diaphorase inh	WT yeast gro inh	Diaph act CS
O=C(C1CC1)N1CCc2cc(Br)cc(S(=O)(=O)NCC3COc4ccccc4O3)c21 (stereo not given)	-3	-0.35	.	23	-8	0.8
CCOC(=O)c1[nH]c2ccccc2c1NC(=O)CCN1CC(C)OC(C)C1 (stereo not given)	-3	0.25	.	2	-15	1
COC(=O)CC(c1ccc(C(C)C)cc1)n1cccc1 (stereo not given)	-6	-1.7	-0.33	9	15	0.9
O=C(CCl)Nc1ccc(-c2ccccc2)cc1	79*	0.43	-2	-2	-8	1
CCCOc1ccccc1N/C(=N/c1nc(C)cc(C)n1)NC(=O)COc1ccc(OC)cc1	97*	.	0.045	18	0	0.8
c1ccc(-c2noc(-c3ccc4ccccc4c3)n2)nc1	3	-0.12	.	10	2	0.9
CCN1c2ccccc2N(C)C1(C)c1ccccc1 (stereo not given)	99*	0.83	0.58	59*	33	0.4
CCOC(=O)CNC(=S)N(Cc1ccccc1)Cc1ccccc1F	20	-1.8	-0.74	9	6	0.9
O=c1[nH]c(SCc2n[nH]c(=S)n2-c2ccccc2)nc2sc3c(c12)CCC3	0	-1.2	1.1	47	-5	0.5
Cc1ccc(C)c(N2CCN(C(=O)Cc3ccc(-n4c(=O)[nH]c5ccsc5c4=O)cc3)CC2)c1	51*	-0.19	1.1	2	-9	1
Cc1nn(-c2ccc(F)cc2)c(C)c1CN1CCN(Cc2ccccc2)C(CCO)C1 (stereo not given)	13	-0.45	0.22	4	10	1
CC1=NN(c2ccccc2)C(=O)/C1=C\c1c(C)[nH]n(-c2ccccc2)c1=O	-6	0.58	-3.6*	9	1	0.9
c1csc(C(c2nnnn2C2CCCC2)N2CCOCC2)c1 (stereo not given)	-1	1.1	1.5	5	9	1
CSCCC(NC(=O)c1cccc(S(=O)(=O)N2CCOCC2)c1)C(=O)Nc1cccc(C)c1 (stereo not given)	70*	1.6	0.97	17	12	0.8
COc1ccc(C2CC(c3ccc(Br)cc3)=NN2C(=S)Nc2ccccc2)cc1 (stereo not given)	79*	1.5	0.33	10	35	0.9
O=C(Cc1cccs1)NNC(=O)C12CC3CC(CC(C3)C1)C2	-6	1.1	0.018	-17	-9	1.2
Cc1ccc(-n2nnnc2-c2ccccc2)cc1	-4	0.029	0.34	-5	19	1
CC(=O)c1ccc(/C=C/c2nc3ccccc3n2C)o1	.	-0.93	.	.	.	.
CCN(Cc1cc2ccc(C)cc2[nH]c1=O)C(=O)c1ccncc1	-6	0.34	1.9	11	60*	0.9
O=C1c2cccc3cccc(c23)C(=O)N1CCN1CCN(C(=S)Nc2ccc(F)cc2)CC1	59*	-0.0024	.	6	-4	0.9
COC(=O)C1=C(C)N(c2ccc(Cl)cc2)/C(=C/c2ccc(O)cc2)C1=O	84*	-0.3	-0.16	11	-8	0.9
Cc1snc(S(=O)(=O)/C(C#N)=N\Nc2ccccc2)c1C#N	-7	0.34	1.7	16	6	0.8
CCNc1nc(CSc2ccccc2)nc2sc(C)c(C)c12	39	-1.1	.	42	67*	0.6
COc1ccc(OC)c(C2=NNC(=NCc3ccc4c(c3)OCO4)SC2)c1	92*	-1.3	.	14	15	0.9
CSc1cccc(NC(=S)N(Cc2ccc(C)cc2)Cc2cccnc2)c1	4	0.21	0.72	24	67*	0.8
Cc1ccc2sc(N(CCCN(C)C)C(=O)c3ccc(S(=O)(=O)N(C)C)cc3)nc2c1C	74*	-1.7	0.37	10	6	0.9
Cc1ccsc1C(=O)N(c1nc2ccccc2s1)c1c(C)cccc1C	100*	0.058	.	15	.	0.8
CC1CN(CCCCOc2ccc(C(C)C)cc2)CC(C)O1 (stereo not given)	91*	.	-1.2	16	24	0.8

Screening results deposited in PubChem by several laboratories.
